We go through 15 compounds from ChEMBL document CHEMBL1152740, “Synthesis and pharmacological activities of some sesquiterpene quinones and hydroquinones” (Bioorg Med Chem, 2009).

In brackets after ≈: the same amount, converted by molar mass. Activity calls are given as the source filed them. No cut-off for these calls is given here.

One series has as its system K562. As to the kind of experiment: Antiproliferative activity against human K562 cells. Format: functional. In outline: (§1)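 GI50 or CC50 values were read from mean dose-response curves, with 4 parallels per concentration.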
A further series has as its system L929. As to the kind of experiment: Antiproliferative activity against mouse L929 cells. Format: cell-based. In outline:
as §1

The next series concerns HeLa. In words: Cytotoxicity against human HeLa cells. Format: functional. In outline: as §1
Another series has as its system Neutrophil. In words: Inhibition of serum-opsonized zymosan-stimulated ROS production in bovine neutrophils by luminol-dependent chemiluminescence assay. Format: functional, cell-based. To be noted: Bos taurus.
For series [1], the target named is Dehydrogenase/reductase SDR family member 9 (Homo sapiens) (UniProt Q9BPW9). In words: Inhibition of 3alpha-HSD.
Series [2] has as its target T1, Prostaglandin G/H synthase 2 (Homo sapiens, UniProt P35354).
T1 sequence (P35354 whole entry): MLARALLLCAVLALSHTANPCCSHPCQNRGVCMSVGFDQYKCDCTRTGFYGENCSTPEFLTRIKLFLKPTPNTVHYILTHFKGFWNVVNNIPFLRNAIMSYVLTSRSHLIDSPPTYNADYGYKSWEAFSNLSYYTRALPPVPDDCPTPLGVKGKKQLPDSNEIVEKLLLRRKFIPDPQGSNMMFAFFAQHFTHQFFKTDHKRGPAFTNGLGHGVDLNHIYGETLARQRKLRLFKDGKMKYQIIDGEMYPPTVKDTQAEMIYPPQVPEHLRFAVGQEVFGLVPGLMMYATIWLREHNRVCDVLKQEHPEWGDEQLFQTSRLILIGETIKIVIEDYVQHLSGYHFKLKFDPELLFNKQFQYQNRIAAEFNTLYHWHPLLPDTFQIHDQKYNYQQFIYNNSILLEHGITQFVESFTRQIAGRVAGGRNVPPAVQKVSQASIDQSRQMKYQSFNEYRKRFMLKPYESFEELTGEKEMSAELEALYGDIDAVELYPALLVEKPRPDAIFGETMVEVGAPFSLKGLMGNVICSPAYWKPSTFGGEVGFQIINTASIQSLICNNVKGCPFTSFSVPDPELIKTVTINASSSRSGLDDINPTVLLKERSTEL

Another series concerns HepG2. As to the kind of experiment: Growth inhibition of human HepG2 cells. Format: functional. In outline:
as §1

The test system of the next series is MCF7. In words: Growth inhibition of human MCF7 cells. Format: functional. The procedure, abridged:
as §1

Series [3] can be described thus: Growth inhibition of human HM02 cells. Format: functional. The procedure, abridged: as §1

As a reminder, the GI50 is the concentration that inhibits growth by half. The low end stands for greater sensitivity of the cells, the high end for lower sensitivity of the cells. For orientation: CC50 means the concentration that lowers cell viability or growth by half. The IC50 is the concentration at which inhibition is half-maximal. The low end stands for greater potency in that assay, the high end for weaker potency in that assay.

Chain of Dehydrogenase/reductase SDR family member 9 (Homo sapiens) (Q9BPW9 whole entry): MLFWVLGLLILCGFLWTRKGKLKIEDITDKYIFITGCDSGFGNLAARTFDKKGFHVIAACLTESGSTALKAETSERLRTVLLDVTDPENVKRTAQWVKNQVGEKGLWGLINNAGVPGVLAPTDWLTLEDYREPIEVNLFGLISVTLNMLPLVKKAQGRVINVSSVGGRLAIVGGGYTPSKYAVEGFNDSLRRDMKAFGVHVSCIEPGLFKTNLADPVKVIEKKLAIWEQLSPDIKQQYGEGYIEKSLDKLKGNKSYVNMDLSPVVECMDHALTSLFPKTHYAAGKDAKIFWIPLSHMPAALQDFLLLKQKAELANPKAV

As to `C=C1CC[C@H]2C(C)(C)CCC[C@]2(C)[C@H]1/C=C1\C=C2OCOC2=CC1=O` (racemic) [SESQUITERPENE CYCLOHEXADIENONE], the values for the GI50 in the series on K562 and with L929 were 6.2 µM and 12.9 µM, respectively. Besides, the CC50 in the series on HeLa is 20.6 µM.

As to `C=C1CC[C@@H]2C(C)(C)CCC[C@@]2(C)[C@@H]1CC1=CC(=O)C=CC1=O`, the outcome with Neutrophil was Active.

Regarding `COc1c(C[C@H]2C(C)=CC[C@H]3C(C)(C)CCC[C@]23C)cc2c(c1C=O)OCO2` (racemic) [PROTECTED SIPHONODICTYAL C], the GI50 in the series with K562 came to 21.1 µM; in the series on L929 it was 24 µM. Further, the result in series [1] was Active. The compound further came in with a CC50 with HeLa of 41.4 µM.

With `C=C1CC[C@@H]2C(C)(C)CCC[C@@]2(C)[C@@H]1Cc1cc(O)ccc1O`, the outcome (in the series with Neutrophil; in series [1]) was Active.

In the case of `COc1ccc(O)c(O)c1C[C@@]1(C)C2=C(CC[C@@H]1C)C(C)(C)CCC2` (racemic) [SESQUITERPENE HYDROQUINONE], the GI50 in the series on K562 stood at 25.6 µM; in the series on L929, 59.9 µM. The compound also showed a CC50 in the series with HeLa of 41.3 µM.

For `COC1=CC(=O)C(OC)=C(/C=C2\[C@@H](C)CC[C@H]3C(C)(C)CCC[C@]23C)C1=O`, the GI50 in the series with K562 was determined as 20.7 µM; in the series on L929 it was 41.6 µM. This compound also showed a CC50 in the series with HeLa of 75.3 µM.

On to `CC1=CC[C@H]2C(C)(C)CCC[C@]2(C)[C@H]1/C=C1\C=C2OCOC2=CC1=O` (racemic), for which the GI50 was 3.5 µM with K562 and 6.2 µM in the series on L929. Also, the outcome in series [1] was Active. In addition, the CC50 in the series with HeLa is 7.4 µM.

For `COC1=CC(=O)C(O)=C(C[C@@]2(C)C3=C(CC[C@@H]2C)C(C)(C)CCC3)C1=O` (racemic), the GI50 was determined as 6.1 µM with K562 and 14 µM with L929. In the series with HeLa, this compound showed a half-maximal cytotoxic concentration (CC50) of 62.3 µM.

In the case of `CC1=CC[C@@H]2C(C)(C)CCC[C@@]2(C)[C@@H]1Cc1cc(O)ccc1O`, the outcome with Neutrophil was Active.

For the compound `COc1ccc(O)c(O)c1/C=C1\[C@@H](C)CC[C@H]2C(C)(C)CCC[C@]12C` (racemic) [(+/-)-WIEDENDIOL B], in series [2], the IC50 amounted to 0.7 µM. For the same compound, the values for the GI50 in the series on K562 and with L929 were 35.8 µM and 63.1 µM, respectively. Besides, the result in series [1] was Active. The same compound gave a CC50 in the series with HeLa of 38.1 µM.

Consider `COC1=CC(=O)C(=O)C(C[C@@]2(C)C3=C(CC[C@@H]2C)C(C)(C)CCC3)=C1OC` (racemic), for which the GI50 in the series on K562 was 26.6 µM; in the series with L929, 73.4 µM. Besides, in series [1], the result was Active. For the same compound, the midpoint of cytotoxicity in the series with HeLa, the CC50, lay at 61.3 µM.

For the compound `COc1cccc2c1C(=O)c1c(O)c3c(c(O)c1C2=O)C[C@@](O)(C(=O)CO)C[C@@H]3O[C@H]1C[C@H](N)[C@H](O)[C@H](C)O1` [DOXORUBICIN], the GI50 was found to be 1 µM with K562 and 1.2 µM in the series with L929. Moreover, half-maximal cytotoxicity in the series on HeLa (CC50) was put at 2 µM.

As to `C=C1CC[C@@H]2C(C)(C)CCC[C@@]2(C)[C@@H]1CC1=C(O)C(=O)C=C(OC)C1=O` (racemic), the GI50 in the series on HepG2 amounted to 6 µg/mL (≈ 16.7 µM); with K562 it was 8.4 µM; in the series on MCF7, 2.4 µg/mL (≈ 6.69 µM); in the series on L929 it was 20.9 µM; in series [3], 5.3 µg/mL (≈ 14.8 µM). Moreover, the outcome in [1] was Active. The CC50 with HeLa is 72.1 µM.

`COC1=CC(=O)C(O)=C(/C=C2\[C@@H](C)CC[C@H]3C(C)(C)CCC[C@]23C)C1=O` (racemic): the GI50 in the series with HepG2 was found to be 3.6 µg/mL (≈ 10 µM); in the series on K562, 13.4 µM; in the series on MCF7 it was 2.6 µg/mL (≈ 7.25 µM); in the series on L929 it was 27.1 µM; in series [3], 3.1 µg/mL (≈ 8.65 µM). For the same compound, in [1], the result was Active. In the series on HeLa, this compound came in with a CC50 of 75.1 µM.

As to `CC1=CC[C@@H]2C(C)(C)CCC[C@@]2(C)[C@@H]1CC1=CC(=O)C=CC1=O`, the outcome (with Neutrophil; in series [1]) was Active.
